Two compounds from paper PMC6832743 (ACS nano, 2019) can be followed below.

Series [1] deals with Mouse bone marrow-derived dendritic cells (BMDCs). The series is described as follows: BMDC cytokine secretion. It is filed as cell-based. To be noted: 6 h incubation + 18 h fresh medium, ELISA. In short, it runs like this: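 Immature mouse bone marrow-derived DCs plated at 2 × 10^6 cells per well and held overnight. Cells exposed for 6 h to free adjuvant, free photosensitizer or loaded mesoporous silica nanoparticles. Medium exchanged for fresh medium and incubation continued for 18 h. Culture medium then collected and IL-12p70 and TNF-α measured with ELISA kits.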
(In an ELISA, binding on a coated surface is turned into a signal by an enzyme label.)

Series [2] has the same test system. In words: BMDC activation. It is filed as cell-based. To be noted: 6 h incubation + 18 h fresh medium, flow cytometry. In short, it runs like this:
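Immature mouse bone marrow-derived DCs plated at 2 × 10^6 cells per well and held overnight. Cells exposed for 6 h to free adjuvant, free photosensitizer or adjuvant/photosensitizer-loaded mesoporous silica nanoparticles. Medium then replaced and incubation continued for 18 h. Cells harvested, stained with fluorophore-labelled anti-CD40, anti-CD80 and anti-CD86, and analysed by flow cytometry, gating live intact cells only.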
For orientation: A flow cytometer gives signals particle by particle.

Series [3] can be described thus: UV-vis absorption / aqueous solubility of Ce6. It counts as physicochemical. To be noted: Ce6 diluted in PBS; ~660 nm absorption peak absent.

Take CSSASMTNMELM [Adpgk]: the “secretion of IL-12p70 and TNF-α” value in series [1] is recorded as “did not secrete any detectable levels”. For the same compound, the “DC maturation (expression levels of CD40, CD80, CD86)” value in series [2] is “no obvious signs of DC maturation”.
Regarding `C=Cc1c(C)c2cc3nc(c(CC(=O)O)c4[nH]c(cc5nc(cc1[nH]2)C(C)=C5CC)c(C)c4C(=O)O)[C@@H](CCC(=O)O)[C@@H]3C` [Ce6, chlorin e6], the “secretion of IL-12p70 and TNF-α” value in series [1] is “did not secrete any detectable levels”. Moreover, the “DC maturation (expression levels of CD40, CD80, CD86)” value in series [2] is “no obvious signs of DC maturation”. Also, the aqueous solubility result in series [3] is reported as “poor aqueous solubility”.
